Tested on: HL-60 promyelocytes
Assay: HL-60 differentiation
Assay type: cell-based
Conditions: Homo sapiens, HL-60, read-out: HL-60 differentiation EC50
Method in brief: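 Differentiation of HL-60 promyelocytes to monocytes, scored as the percentage of cells reducing nitro blue tetrazolium. EC50 taken from dose–response curves as the concentration giving 50% maturation. Ratio is the average of test compound EC50 over 1α,25-(OH)2D3 EC50. Run in duplicate on at least two occasions.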

C=C1/C(=C\C=C2/CCC[C@]3(C)[C@@H]([C@H](C)CCCC(C)(C)O)CC[C@@H]23)C[C@@H](O)C[C@@H]1O [Compound 1, 1α,25-Dihydroxyvitamin D3]
EC50: 2 nM
